# Source: PubChem BioAssay
# mABHD4 FP: ABHD4 inhibitors, primary screen, biochemical, fluorescence polarization, mouse; (Lyso)-N-acylphosphatidylethanolamine lipase (Mus musculus), Q8VD66; actives 0.54% (n = 370,000); purified mABHD4, FP-Rh probe fluorescence polarization; inhibition, % at 8.92 µM; AID 720543, 2013;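 active = inhibition exceeding the mean over every tested compound plus 3 SD, cut at about 30% in these data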;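 note: 0% = plate median of compound wells and 100% = S159A mutant with DMSO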
#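 assay system = mABHD4 protein | compound dosing = single nominal dose of 8.92 µM, 0.89% DMSO final | read-out basis = percent inhibition of probe binding, normalized to plate controls | schedule = Enzyme–compound pre-incubation 45 min, then probe 60 min, both 25 °C | detection = fluorescence polarization, excitation 525 nm, emission 598 nm, BODIPY TMR filters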
# HTRA1 inh: HTRA1 serine protease inhibitors, primary screen, biochemical, fluorescence polarization, HTS. recombinant HTRA1, FP-rhodamine activity-based probe. Q92743. inhibition, % at 5.96 µM. actives 0.5% (n = 340,000); in the data active = inhibition above about 36%;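 note: 0% = enzyme with DMSO and 100% = wells lacking enzyme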
# Target sequence (Q92743 whole entry, looked up): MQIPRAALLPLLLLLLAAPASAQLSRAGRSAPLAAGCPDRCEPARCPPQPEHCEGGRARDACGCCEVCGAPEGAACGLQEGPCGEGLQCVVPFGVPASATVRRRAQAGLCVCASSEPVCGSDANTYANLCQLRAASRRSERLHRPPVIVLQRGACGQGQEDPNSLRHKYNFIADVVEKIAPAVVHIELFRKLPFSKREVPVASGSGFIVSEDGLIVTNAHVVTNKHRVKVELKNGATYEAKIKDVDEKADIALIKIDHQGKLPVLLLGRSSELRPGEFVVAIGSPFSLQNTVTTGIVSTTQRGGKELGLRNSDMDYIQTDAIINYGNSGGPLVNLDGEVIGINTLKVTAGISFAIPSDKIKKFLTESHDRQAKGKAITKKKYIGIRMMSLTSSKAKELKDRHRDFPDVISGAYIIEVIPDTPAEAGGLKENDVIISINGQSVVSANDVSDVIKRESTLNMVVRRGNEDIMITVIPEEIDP
# DDE Tn7 FP inh: inhibitors of Tn7 peptide binding to fibrin DD(E), primary screen, biochemical, fluorescence polarization, human fibrin, Tn7 probe; inhibition, % at 8.3 µM; AID 720508, 2013; FP displacement of FITC-Tn7 peptide from fibrin DD(E); 0% = median of compound wells per plate; actives 0.13% (n = 370,000); Fibrinogen beta chain (Homo sapiens), P02675;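 active = inhibition above the mean of compounds falling within the control limits plus 3 SD of them, cut at about 14% in these data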;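 note: 0% = plate median of compound wells and 100% = 10 µM Aha-Tn7 peptide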
#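 Assay system: Fibrin-DD(E) protein isolated from polymerized human fibrin clots; read-out basis: percent inhibition; medium: Tris/NaCl/CaCl2 buffer, pH 7.8; signal: FP measurement; incubation: 10 min plus 3 h, room temperature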
# Tn6 DDE FP: inhibitors of Tn6 peptide binding to fibrin DD(E), primary screen, biochemical, fluorescence polarization, human fibrin, Tn6 probe. Fibrinogen beta chain (Homo sapiens), P02675. Fibrin DD(E) TRITC-Tn6 fluorescence polarization displacement. inhibition, % at 8.3 µM. actives 0.21% (n = 370,000);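 active = inhibition above a per-campaign cutoff: mean of compounds within control limits plus 3 SD, cut at about 15% in these data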;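 note: 0% = median of all compound wells on the plate and 100% = blocking peptide control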
# TCR CD3 inh: inhibitors of human TCR-CD3 interaction, primary screen, biochemical, fluorescence, TAMRA-labeled TCR probe | T-cell receptor (TCR) | inhibition, % at 9.4 µM | actives 0.37% (n = 360,000) | AID 651800, 2012;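 note: recombinant mutant TCR 2C K166C tagged with TAMRA read by polarization; 0% = receptor in buffer alone and 100% = receptor with positive control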
# SIAE primary: human SIAE inhibitors, primary screen, biochemical, fluorescence polarization, FP-Rh probe, 1536-well HTS. Sialate O-acetylesterase (Homo sapiens), Q9HAT2. inhibition, % at 9.66 µM. actives 0.69% (n = 370,000). SIAE FP-Rh probe binding;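 active = inhibition above a cutoff: mean of compounds within the control limits plus 3 SD of those, cut at about 17% in these data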;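 note: 0% = plate median of compound wells and 100% = probe without SIAE protein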
# BSA probe FL: compounds interfering with TAMRA-BSA probe, counter-screen for TCR-CD3 interaction inhibitor project, biochemical, fluorescence, TAMRA-labeled BSA | shares compounds with TCR CD3 inh | TAMRA-labeled BSA probe fluorescence counterscreen | inhibition, % at 9.4 µM | actives 10% (n = 1,200); in the data active = inhibition above about 23%;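 note: 0% = buffer low control and 100% = reference high control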
# TCR-CD3 conf: TCR-CD3 interaction inhibitors, retest, confirmation, biochemical, fluorescence, TAMRA-labeled TCR probe; inhibition, % at 9.4 µM; shares compounds with TCR CD3 inh; TAMRA-labeled TCR probe fluorescence binding assay; AID 652036, 2013; actives 48% (n = 1,200)
# Numbers without * were called inactive; nt = no result given. Shown are actives, neighbours in structure and some others; about 1.8% of the full set was active somewhere. Cut-off read from the data, not from the text of the source, unless noted: active = inhibition above about 19%; inactive = the rest.
SMILES,mABHD4 FP,HTRA1 inh,DDE Tn7 FP inh,Tn6 DDE FP,TCR CD3 inh,SIAE primary,BSA probe FL,TCR-CD3 conf
O=C(CNC(=O)/C=C/c1ccco1)N=Nc1c(O)[nH]c2ccccc12,14,4,7,4,29*,6,-3,43*
COCCN(C(=O)CC1C(=O)NCCN1Cc1ccc(-c2ccccc2)cc1)C(C)C (configuration not stated),15,-5,-1,6,24*,4,10,6
CN1CC=C(c2ccccc2)N(c2ccc(Br)cc2)C1=O,-1,nt,10,1,nt,-1,nt,nt
Cc1ccc(-c2[nH]c3cc(C(=O)NCCCn4ccnc4)ccc3c(=O)c2O)cc1,13,29,-7,-12,41*,18*,-5,49*
O=C(OCC(=O)N1CCCCC1)c1cc2ccccc2cc1O,-4,-6,-6,-3,-5,-2,nt,nt
Nc1nnc(CC(=O)N/N=C\c2cc([N+](=O)[O-])ccc2O)s1,24,4,-1,-2,36*,1,-6,25*
CC(=O)Nc1ccc(Nc2ccc3c4c(cc(=O)n3C)-c3ccccc3C(=O)c24)cc1,16,21,2,2,1,4,nt,nt
COc1ccccc1C(=O)NNC(=S)NC(=O)c1cc(OC)c(OC)c(OC)c1,2,0,2,-4,19*,1,-7,9
COc1ccccc1NS(=O)(=O)c1cc(N)ccc1N1CCCC1,28,10,-5,-8,5,14,nt,nt
O=C(Nc1ccc(Cl)c(Cl)c1)c1cccc(S(=O)(=O)NCc2cccnc2)c1,-58,-117,-11,-12,33*,-90,2,10
O=C(Cc1c[nH]c2ccccc12)Nc1ccc(Nc2cccnc2)c(Br)c1,11,nt,-6,-1,1,8,nt,nt
O=C(OCC(=O)N1CCc2ccccc21)c1c2c(nc3ccccc13)CCCC2,-4,-48,2,2,44*,-9,1,4
Cc1ccc(C(=O)NCCCC(=O)O)o1,-9,0,8,-1,41*,-5,1,1
O=[N+]([O-])c1cc2cccnc2c2ncccc12,1,nt,7,1,-10,-5,nt,nt
COC(=O)[C@]12C[C@H](CC(=O)NCCCN3CCCC3=O)C(=O)N(Cc3ccc(Cl)cc3Cl)C1=C[C@H](COCc1ccccc1)O[C@@H]2C,-1,nt,0,-3,nt,0,nt,nt
O=C(Nc1ccc2oc(-c3cccnc3)nc2c1)c1ccc2c(c1)OCCO2,-5,-20,-2,-7,27*,-20,-5,16
Cc1[nH]c(C)c2c(=O)n(-c3ccccc3)ncc12,-83,-3,1,0,31*,-94,11,9
CC(=NNC(=O)c1cc(C)nc2ccccc12)c1ccc(N2CCOCC2)cc1,4,1,3,4,0,3,nt,nt
Cn1c(SCC(=O)N/N=C/c2cc([N+](=O)[O-])ccc2O)nnc1-c1ccccc1,5,8,1,3,21*,5,-4,14
O=S1(=O)c2ccc(N3CCCC3)cc2Oc2ccccc2CN1Cc1cn(Cc2ccc(C(F)(F)F)cc2)nn1,6,nt,5,-1,nt,3,nt,nt
CC1CCC2(CCC(=O)N2CCCO)CC1 (configuration not stated),1,nt,-1,5,nt,-6,nt,nt
CC(=O)Nc1cccc(NC(=O)COc2ccccc2C)c1,0,8,1,-2,21*,0,3,0
Cc1ccc(NC(=S)NNc2ncc(C(F)(F)F)cc2Cl)c(C)c1,14,12,-1,7,-4,-6,nt,nt
CC(C)[C@H](NC(=O)c1ccco1)C(=O)OCC(=O)c1ccc2c(c1)NC(=O)CO2,0,-6,-3,-6,118*,1,2,3
Cc1cccc(-n2c(O)c(C=Nc3cc(O)ccc3C)c3ccccc3c2=O)n1,1,-2,-6,-11,37*,16,-21,6
SMILES,mABHD4 FP,HTRA1 inh,DDE Tn7 FP inh,Tn6 DDE FP,TCR CD3 inh,SIAE primary,BSA probe FL,TCR-CD3 conf
CC(C(=O)N1CCCCC1)n1sc2ccccc2c1=O (configuration not stated),-3,7,1,-9,31*,3,-1,1
COc1ccc2c(c1)[C@@]1(NCCc3c1[nH]c1ccc(OC)cc31)C(=O)N2,-2,nt,-2,1,nt,-7,nt,nt
CCN(CC)S(=O)(=O)c1ccc(NC(=O)Nc2cccc(C(F)(F)F)c2)cc1,-235,-133,-5,-8,81*,-335,24*,54*
CCOc1ccc(-n2c(SCC(=O)Nc3ccc4c(c3)OCCO4)nnc2-c2ccncc2)cc1,-3,nt,7,5,nt,-2,nt,nt
COc1ccc(N2CCN(C(c3cccs3)C(C)NC(=O)C(=O)N3CCCC3)CC2)cc1 (configuration not stated),6,3,9,2,20*,9,1,1
CCc1ccc(S(=O)(=O)/N=C2\C=C(NS(=O)(=O)c3ccccc3)C(=O)c3ccccc32)cc1,28,7,12,4,-12,-2,nt,nt
CCOC(=O)N1CCN(C(=O)C[C@H]2C[C@@]3(C(=O)OC)C(=C[C@H](C(C)(C)C)O[C@@H]3C)N(Cc3ccco3)C2=O)CC1,-3,nt,5,4,nt,-2,nt,nt
COc1ccc(C(=O)OCC(=O)c2ccc3c(c2)NC(=O)CO3)cc1OC,0,1,-4,0,0,-9,nt,nt
COc1cccc(S(=O)(=O)NCc2ccc(C(=O)Nc3ccc(Cl)c(Cl)c3)cc2)c1,-17,-38,-7,-2,35*,-10,-1,6
COc1ccc(OCC(C)CN2CCC(C(O)(c3ccccc3)c3ccccc3)CC2)cc1 (configuration not stated),-2,nt,-7,-3,nt,-3,nt,nt
N#Cc1ccc(/C=N/NC(=S)Nc2ccc(S(=O)(=O)N3CCOCC3)cc2)cc1,3,-11,3,4,-2,-8,nt,nt
C/C(=N\NC(=O)c1ccc(NS(=O)(=O)c2cccs2)cc1)c1ccc(O)cc1O,4,17,2,-1,19*,0,-12,20*
